From ChEMBL document CHEMBL1641514, “Drug metabolism-based design, synthesis, and bioactivities of 1-(2,6-dimethylphenoxy)-2-(3,4-dimethoxyphenylethylamino)propane hydrochloride (DDPH) analogs as α₁-adrenoceptors antagonists” (Bioorg Med Chem, 2011)

Key:
[1] = target: T1, Adrenergic receptor alpha-1 (Rattus norvegicus, UniProt P15823+P23944+P43140); experiment: Antagonist activity at alpha1 adrenergic receptor in Sprague-Dawley rat anococcygeus smooth muscle assessed as inhibition of phenylepinephrine-induced muscle contraction treated 20 mins before phenylepinephrine challenge; format: functional
T1 sequence (P15823 whole entry): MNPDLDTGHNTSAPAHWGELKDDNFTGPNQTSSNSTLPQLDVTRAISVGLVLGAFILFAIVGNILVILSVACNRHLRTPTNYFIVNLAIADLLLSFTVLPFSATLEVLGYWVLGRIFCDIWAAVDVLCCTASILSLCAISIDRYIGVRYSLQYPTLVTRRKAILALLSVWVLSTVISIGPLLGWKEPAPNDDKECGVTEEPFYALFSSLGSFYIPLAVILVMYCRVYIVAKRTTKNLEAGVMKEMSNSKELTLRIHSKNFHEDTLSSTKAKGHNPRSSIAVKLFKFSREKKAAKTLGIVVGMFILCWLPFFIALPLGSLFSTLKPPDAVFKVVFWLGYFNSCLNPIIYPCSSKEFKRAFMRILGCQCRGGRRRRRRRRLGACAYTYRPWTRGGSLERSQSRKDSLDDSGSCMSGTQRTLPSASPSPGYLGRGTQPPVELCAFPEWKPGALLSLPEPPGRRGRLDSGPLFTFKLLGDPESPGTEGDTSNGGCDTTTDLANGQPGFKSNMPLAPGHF
T1 sequence (P23944 whole entry): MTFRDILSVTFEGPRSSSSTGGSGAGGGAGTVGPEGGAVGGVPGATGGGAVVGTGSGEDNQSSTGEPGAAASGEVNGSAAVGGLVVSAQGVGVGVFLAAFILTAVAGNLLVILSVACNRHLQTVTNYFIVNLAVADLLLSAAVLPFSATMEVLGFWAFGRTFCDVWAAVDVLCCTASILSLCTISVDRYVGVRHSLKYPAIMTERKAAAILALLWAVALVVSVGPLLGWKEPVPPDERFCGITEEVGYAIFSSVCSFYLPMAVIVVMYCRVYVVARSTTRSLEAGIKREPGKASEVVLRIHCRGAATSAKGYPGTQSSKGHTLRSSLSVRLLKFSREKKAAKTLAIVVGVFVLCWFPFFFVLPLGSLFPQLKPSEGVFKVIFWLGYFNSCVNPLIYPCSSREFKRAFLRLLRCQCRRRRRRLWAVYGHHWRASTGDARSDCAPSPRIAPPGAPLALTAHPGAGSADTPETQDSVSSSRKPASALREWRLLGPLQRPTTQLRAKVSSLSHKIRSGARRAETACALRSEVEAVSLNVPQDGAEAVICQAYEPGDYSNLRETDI
T1 sequence (P43140 whole entry): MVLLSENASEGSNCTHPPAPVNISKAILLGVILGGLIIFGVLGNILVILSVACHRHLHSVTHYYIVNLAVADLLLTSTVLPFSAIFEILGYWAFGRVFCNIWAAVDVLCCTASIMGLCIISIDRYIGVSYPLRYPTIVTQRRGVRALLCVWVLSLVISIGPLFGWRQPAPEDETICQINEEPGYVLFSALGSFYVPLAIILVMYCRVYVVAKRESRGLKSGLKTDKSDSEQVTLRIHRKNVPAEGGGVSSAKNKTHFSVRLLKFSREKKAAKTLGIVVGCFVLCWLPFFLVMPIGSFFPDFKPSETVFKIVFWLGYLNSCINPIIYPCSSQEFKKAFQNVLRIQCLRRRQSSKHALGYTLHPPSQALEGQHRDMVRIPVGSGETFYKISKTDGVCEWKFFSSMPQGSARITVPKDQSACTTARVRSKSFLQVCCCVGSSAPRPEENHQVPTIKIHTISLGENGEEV
In short: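 Male Sprague–Dawley rats (300–350 g) killed by cervical dislocation. Anococcygeus muscle mounted in a 20 mL bath of Krebs solution (pH 7.4), 37 °C, gassed with 5% CO₂/95% O₂. Resting tension 1.0 g. Equilibrated 1 h with Krebs renewal every 20 min. Cocaine, hydrocortisone and propranolol then added. pA₂ read out.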

Rattus norvegicus [2] = experiment: Antihypertensive activity in Sprague-Dawley rat assessed as change in heart rate at 5 mg/kg, iv
Rattus norvegicus [3] = experiment: Antihypertensive activity in Sprague-Dawley rat assessed as change in mean arterial pressure at 5 mg/kg, iv
Rattus norvegicus [4] = experiment: Antihypertensive activity in Sprague-Dawley rat assessed as change in systolic arterial pressure at 5 mg/kg, iv
Rattus norvegicus [5] = experiment: Antihypertensive activity in Sprague-Dawley rat assessed as change in diastolic arterial pressure at 5 mg/kg, iv
Rattus norvegicus [6] = experiment: Antihypertensive activity in Sprague-Dawley rat assessed as time duration of hypotensive response at 5 mg/kg, iv

In the case of `COc1ccc(CCNC(C)COc2c(C)cc(Br)cc2C)cc1O.Cl` (configuration not stated), the pA2 [1] is reported as 7.02, the Activity (Rattus norvegicus [2]) is reported as -2.3% and the Activity (Rattus norvegicus [3]) is reported as -7.5%. The Activity (Rattus norvegicus [4]) was -3.5%, the Activity (Rattus norvegicus [5]) was -12.8% and the Time (Rattus norvegicus [6]) was 4 min.
Compound `COc1cc(CCNC(C)COc2c(C)cc(Br)cc2C)ccc1O.Cl` (configuration not stated) has a pA2 [1] of 9.94, an Activity (Rattus norvegicus [2]) of -1.7% and an Activity (Rattus norvegicus [3]) of -15.5%. The Activity (Rattus norvegicus [4]) was -7.6%, the Activity (Rattus norvegicus [5]) was -19.1% and the Time (Rattus norvegicus [6]) was 23 min.
For `COc1cc(CCNC(C)COc2c(C)cc(Cl)cc2C)ccc1O.Cl` (configuration not stated), the pA2 [1] was 8.6, the Activity (Rattus norvegicus [2]) was -6.6% and the Activity (Rattus norvegicus [3]) was -20.2%. It also gave an Activity (Rattus norvegicus [4]) of -12.1%, an Activity (Rattus norvegicus [5]) of -25.1% and a Time (Rattus norvegicus [6]) of 61 min.
In the case of `COc1ccc(CCNC(C)COc2c(C)cc(C#N)cc2C)cc1O.Cl` (configuration not stated), the pA2 [1] is reported as 5.61, the Activity (Rattus norvegicus [2]) is reported as -6.4% and the Activity (Rattus norvegicus [3]) is reported as -11%. The Activity (Rattus norvegicus [4]) was -8.2%, the Activity (Rattus norvegicus [5]) was -14.2% and the Time (Rattus norvegicus [6]) was 4 min.
Work on `COc1ccc(CCNC(C)COc2c(C)ccc(C)c2C)cc1OC.Cl` (configuration not stated) yielded a pA2 [1] of 7.71, an Activity (Rattus norvegicus [2]) of -16.6% and an Activity (Rattus norvegicus [3]) of -27.1%. The Activity (Rattus norvegicus [4]) was -17.4%, the Activity (Rattus norvegicus [5]) was -34.2% and the Time (Rattus norvegicus [6]) was 57 min.
With `COc1cc(CCNC(C)COc2c(C)cc(C)cc2C)ccc1O.Cl` (configuration not stated) the pA2 [1] was 8.86, the Activity (Rattus norvegicus [2]) was -23.52% and the Activity (Rattus norvegicus [3]) was -45.92%. The Activity (Rattus norvegicus [4]) was -36.45%, the Activity (Rattus norvegicus [5]) was -48.99% and the Time (Rattus norvegicus [6]) was 205 min.
For `COc1ccc(CCNC(C)COc2c(C)cc(Cl)cc2C)cc1OC.Cl` (configuration not stated), the pA2 [1] was 8.18, the Activity (Rattus norvegicus [2]) was -8.78% and the Activity (Rattus norvegicus [3]) was -15.9%. The Activity (Rattus norvegicus [4]) was -13.3%, the Activity (Rattus norvegicus [5]) was -18.5% and the Time (Rattus norvegicus [6]) was 34 min.
Work on `COc1ccc(CCNC(C)COc2c(C)cc(Br)cc2C)cc1OC.Cl` (configuration not stated) yielded a pA2 [1] of 6.93, an Activity (Rattus norvegicus [2]) of -8.3% and an Activity (Rattus norvegicus [3]) of -8.5%. For the same compound, the Activity (Rattus norvegicus [4]) was -9.2%, the Activity (Rattus norvegicus [5]) was -7.8% and the Time (Rattus norvegicus [6]) was 12 min.
`COc1ccc(CCNC(C)COc2c(C)cc(C)cc2C)cc1OC.Cl` (configuration not stated) gave a pA2 [1] of 7.25, an Activity (Rattus norvegicus [2]) of -16.3% and an Activity (Rattus norvegicus [3]) of -27.86%. The Activity (Rattus norvegicus [4]) was -19.03%, the Activity (Rattus norvegicus [5]) was -28.23% and the Time (Rattus norvegicus [6]) was 33 min.
In the case of `COc1cc(CCNC(C)COc2c(C)ccc(C)c2C)ccc1O.Cl` (configuration not stated), the pA2 [1] is reported as 8.02, the Activity (Rattus norvegicus [2]) is reported as -0.96% and the Activity (Rattus norvegicus [3]) is reported as -14.6%. For the same compound, the Activity (Rattus norvegicus [4]) was -7.9%, the Activity (Rattus norvegicus [5]) was -20.5% and the Time (Rattus norvegicus [6]) was 80 min.
`COc1cc(CCNC(C)COc2c(C)cc(C#N)cc2C)ccc1O.Cl` (configuration not stated) showed a pA2 [1] of 6.65, an Activity (Rattus norvegicus [2]) of -2.33% and an Activity (Rattus norvegicus [3]) of -24.9%. The Activity (Rattus norvegicus [4]) was -17.3%, the Activity (Rattus norvegicus [5]) was -29.61% and the Time (Rattus norvegicus [6]) was 6 min.
`COc1ccc(CCNC(C)COc2c(C)cccc2C)cc1OC.Cl` (configuration not stated) gave a pA2 [1] of 8.07, an Activity (Rattus norvegicus [2]) of -16.04% and an Activity (Rattus norvegicus [3]) of -30.4%. For the same compound, the Activity (Rattus norvegicus [4]) was -19.79%, the Activity (Rattus norvegicus [5]) was -26% and the Time (Rattus norvegicus [6]) was 120 min.
